Bioassay records from PubChem BioAssay.
CHOP UPR activ: activators of apoptotic arm of unfolded protein response (CHOP) | AID 449763 | activation, % at 10 µM | 0.34% of 330,000 active | CHO-CHOP luciferase reporter, UPR activation, luminescence; percent of tunicamycin response over DMSO baseline;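 active = at 10 µM dose, activation of 40% or more, normalized to positive control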;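 note: 100% = tunicamycin at 10 µg/mL and 0% = DMSO alone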
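assay system = CHO CHOP reporter cells | amount = 500 CHO-CHOP cells per well | buffer or medium = F12 with 10% FBS | incubation = 16-18 h cell attachment, then 6 h compound exposure, 37 °C | detection = luminescence read with Steady-Glo | read-out = percent activation relative to tunicamycin control | controls = tunicamycin high control, DMSO low control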
XBP1 UPR activ: adaptive UPR (XBP1) activation; CHO-XBP1 luciferase reporter, IRE1-XBP1 UPR activation, luminescence; percent of tunicamycin response, DMSO as zero; activation, % at 20 µM; 0.33% of 330,000 active; AID 463104;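 active = versus positive control, 20 µM dose yields 30% or more activation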;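 note: 100% = tunicamycin at 10 µg/mL and 0% = DMSO only wells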
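Test system: CHO-XBP1 luciferase reporter cells | Buffer or medium: Serum-containing F12 medium, 10% FBS | Schedule: 6 h compound exposure at 37 °C, 5% CO2 | Detection: Steady-Glo luciferase glow luminescence, 10 min after reagent addition | Read-out basis: Activation, % of tunicamycin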
HCV NS3 hel inh: blocks Hepatitis C virus NS3 helicase unwinding. NS3 helicase DNA unwinding, Cy5 molecular beacon fluorescence. inhibition, % at 10.9 µM. 0.56% of 290,000 active. AID 1800;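 active = inhibition above the mean of all tested compounds plus 3 SD, set per campaign, cut at about 35% in these data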;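 note: 0% = DMSO wells and 100% = thioflavine S control wells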
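Assay system – hepatitis C virus NS3 helicase domain fragment enzyme · Buffer or medium – MOPS pH 6.5, MgCl2, DTT, Tween20, BSA · Reagent – Cy5/quencher beacon DNA duplex and ATP to start · Compound – single 10.9 µM dose · Timing – 1 h at 25 °C · Technique – Cy5 beacon fluorescence read at start and 1 h · Measure – % inhibition of unwinding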
PfM18AAP inh-1: PfM18AAP enzyme inhibition. recombinant PfM18AAP, H-Glu-NHMec fluorogenic cleavage. inhibition, % at 7.35 µM. 1.2% of 290,000 active. AID 1822;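 active = inhibition above the campaign mean inhibition over all tested compounds plus 3 SD, cut at about 28% in these data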;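 note: 0% = plate median of test compound wells and 100% = 2 mM ZnCl2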
CHOP inh: blocks CHOP induction under ER stress | CHO-K1 CHOP-promoter luciferase, tunicamycin-induced, 15-18 h | 3.8% of 220,000 active | AID 2732 | inhibition, % at 10 µM;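 active = compounds that reduced the stress-induced luciferase reporter signal by more than about 70% of percent inhibition, limit read from the data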;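 note: 0% = tunicamycin plus vehicle and 100% = wells without tunicamycin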
p97 inhibitor: human p97 ATPase inhibition. 0.42% of 220,000 active. P55072. recombinant p97 ATPase, Kinase-Glo ATP luminescence, 3 h. inhibition, % at 8 µM; in the data active = inhibition above about 15%;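 note: 0% = DMSO vehicle and 100% = wells lacking enzyme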
PfM18AAP inh-2: confirmation of Plasmodium falciparum M18 aspartyl aminopeptidase inhibitors; recombinant PfM18AAP, H-Glu-NHMec fluorogenic cleavage; inhibition, % at 7.35 µM; 28% of 2,400 active; shares compounds with PfM18AAP inh-1;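 active = mean inhibition over replicate wells above the hit cutoff set for the earlier primary screen, cut at about 29% in these data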;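 note: 0% = median of test compound wells and 100% = 2 mM ZnCl2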
CTSL1 counter: Cathepsin L (human) inhibition, confirmation; shares compounds with PfM18AAP inh-1; purified cathepsin L1, Z-Leu-Arg-MCA fluorescence; inhibition, % at 5.96 µM; 2,400 tested, under 10 active; AID 2178;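 active = average inhibition across replicates above the hit cutoff set in the earlier primary screen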;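 note: 0% = median of test compound wells and 100% = Z-Phe-Ala-diazomethylketone 1 µM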
Target sequence (P07711 whole entry, looked up): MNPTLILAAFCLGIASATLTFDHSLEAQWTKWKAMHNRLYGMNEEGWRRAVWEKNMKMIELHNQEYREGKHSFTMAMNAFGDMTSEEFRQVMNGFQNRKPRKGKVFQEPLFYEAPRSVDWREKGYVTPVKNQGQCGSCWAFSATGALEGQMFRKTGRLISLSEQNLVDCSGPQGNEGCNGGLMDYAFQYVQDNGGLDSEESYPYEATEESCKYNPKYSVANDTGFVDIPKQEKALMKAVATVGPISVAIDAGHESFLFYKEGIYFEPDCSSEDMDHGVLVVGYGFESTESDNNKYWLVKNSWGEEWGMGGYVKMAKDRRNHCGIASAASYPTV
* hit, by the source's call; . = not tested or not shown; ! = not active in a repeat. Sampled rows, rich in hits. Any-hit rate of the full collection: about 4.5%.

SMILES	CHOP UPR activ	XBP1 UPR activ	HCV NS3 hel inh	PfM18AAP inh-1	CHOP inh	p97 inhibitor	PfM18AAP inh-2	CTSL1 counter
O=C1CSC(=S)N1/N=C/c1c(F)cccc1F	3.1	-0.4	8.4	36.6*	.	.	-4.4	1.8
Nc1nncn1C(=O)CCc1ccccc1	1.4	0.1	17.3	71.7*	30.6	3.4	49.1*	-2.7
Cc1ccc(S(=O)(=O)CCC(=O)N(C)C2CCCCC2)cc1	2.5	-2.8	2.7	-6.4	.	.	.	.
CCOc1ccc(CC(=O)C2C(=O)CCCC2=O)cc1OCC	-2.4	-1.7	-8.9	33.0*	-21.2	-1.9	-24.7	-3.6
NNc1ncnc2c1cnn2-c1ccccc1	3.4	11.0	-18.7	36.0*	6.3	-6.7	-3.1	-0.9
COc1ccc(NC(=S)NCCN2CCC(C)CC2)cc1Cl	-1.2	-0.3	-1.0	36.0*	-15.6	-3.0	13.7	1.9
N#Cc1cc2nc(O)c(O)nc2cc1[N+](=O)[O-]	1.1	-7.3	.	.	-0.6	.	.	.
O=C(NNS(=O)(=O)c1ccc([N+](=O)[O-])cc1)c1ccc([N+](=O)[O-])cc1	-0.8	-2.4	-0.4	35.2*	.	.	15.4	-7.0
CNC(=S)NNc1ccccc1[N+](=O)[O-]	2.5	0.6	5.7	57.1*	7.1	0.2	60.5*	0.9
CCC(C)NC(=O)Nc1ccc(Br)cc1Cl (centres undefined)	-1.1	2.7	-0.7	6.8	5.8	4.9	.	.
COc1ccc(C(=O)C(C)OC(=O)CNC(=O)c2ccco2)cc1 (centres undefined)	-1.8	-1.0	.	.	.	.	.	.
C/C(=N/NS(=O)(=O)c1cccc([N+](=O)[O-])c1)c1ccncc1	2.8	-1.8	5.1	44.3*	.	.	4.0	-4.0
O=C(CCC(=O)c1cccs1)OCC(=O)c1ccccc1F	-0.7	0.6	.	.	.	.	.	.
COc1ccc(CCNC(=O)C2CCN(C(=O)c3ccc(C(C)(C)C)cc3)CC2)cc1	6.9	-0.2	4.5	2.1	.	.	.	.
COCCNC(=S)NNc1ccccc1[N+](=O)[O-]	1.6	-4.0	0.3	61.2*	19.0	6.5	60.8*	3.1
CSc1ccc(/C=N\Nc2nncn2N)cc1	2.9	5.4	-17.9	52.5*	.	.	-15.9	-3.7
CCOC(=O)C1=C(C)NC(SCC(=O)OC)=C(C#N)C1c1ccc(C(=O)OC)cc1 (centres undefined)	-1.0	-0.9	-7.4	36.5*	-4.9	4.4	-12.1	4.6
COc1ccc(/C=N/Nc2nc(C)c([N+](=O)[O-])c(N(C)c3ccccc3)n2)cc1OC	5.2	3.8	0.9	17.6	-21.5	1.8	.	.
COc1ccc2nc(Nc3sc4c(c3C(N)=O)CCCC4)sc2c1	4.7	0.4	28.1	42.2*	-5.1	0.2	-23.9	-4.5
C[C@@H]1O[C@@H](OCCC(=O)O)[C@H](O)C[C@H]1O	-1.6	0.1	.	.	.	.	.	.
CCN(c1ccccc1)S(=O)(=O)c1c(C)noc1C	0.8	-3.6	.	.	.	.	.	.
CC(C)(C)C(=O)Nc1nnc(SCC(=O)NC2CCCC2)s1	0.6	-2.2	-6.1	-13.0	.	.	.	.
N#CC1=C2SCN(Cc3ccco3)CN2C(=O)CC1c1ccccc1F (centres undefined)	-0.1	-1.8	9.8	16.9	3.5	-2.6	.	.
COc1ccc([N+](=O)[O-])cc1NC(=O)C(C)NNC(=O)c1cccc([N+](=O)[O-])c1 (centres undefined)	-0.8	1.1	.	.	.	.	.	.
COc1ccc(C2c3sc(=O)[nH]c3SC3C4CCC(C4)C23)cc1OC (centres undefined)	3.1	1.7	2.1	7.0	36.6	-6.8	.	.
SMILES	CHOP UPR activ	XBP1 UPR activ	HCV NS3 hel inh	PfM18AAP inh-1	CHOP inh	p97 inhibitor	PfM18AAP inh-2	CTSL1 counter
O=C(CCC(=O)N1CCN(c2ccc(O)cc2)CC1)c1ccc(Br)cc1	-0.6	0.9	1.2	42.2*	40.0	6.3	-19.3	2.4
O=C(NNc1cccc(Cl)n1)c1c(Cl)cccc1Cl	-1.1	3.9	4.6	56.1*	-1.4	4.0	27.1	4.0
COc1cc(N/N=C/c2ccccc2O)ncn1	0.8	1.6	12.8	40.9*	-2.6	-5.2	-17.8	4.4
Fc1ccccc1/C=N/Nc1ncnc2nc[nH]c12	2.6	4.9	16.5	32.8*	-16.2	7.1	-27.6	2.8
Cc1ccc(OCc2nc(C#N)c(NCc3ccc4c(c3)OCO4)o2)cc1	1.0	-1.4	-1.8	-11.8	8.2	-1.2	.	.
CCOC(=O)c1cc(-c2ccccc2)n(CCC(=O)O)c1C	0.3	-2.7	5.2	1.5	19.9	-2.3	.	.
O=C(O)CCNc1cc2ccccc2cc1C(=O)O	-1.1	-0.9	17.5	34.9*	18.3	3.6	-3.6	-3.3
CC(=O)c1cccc(N=c2scc(-c3ccc(S(=O)(=O)N4CCOCC4)cc3)n2CCO)c1	5.8	-1.6	13.6	50.5*	54.2	2.1	-35.5	0.4
COc1cccc(-c2cc(C(=O)Nn3cnnc3)c3ccccc3n2)c1	-1.4	-0.6	11.2	63.5*	40.9	-5.0	62.3*	-1.1
O=C(CNC(=O)c1ccco1)NCC(=O)OCc1cccc(Cl)c1	-1.3	-2.3	-3.8	-0.4	20.4	3.7	.	.
C[C@H](OC(=O)N1CCN(C(c2ccccc2)c2ccccc2)CC1)[C@@H]1O[C@@]2(C)CCC[C@H]1O2	-0.1	-2.2	.	.	.	.	.	.
CC1CCN(c2ccc(/C=N\Nc3nncn3N)cc2[N+](=O)[O-])CC1	.	.	-28.7	52.8*	25.3	-1.0	-18.2	-3.6
Cc1c(-c2ccccc2)sc(N)c1C(=O)N1CCOCC1	-2.3	-1.8	-0.5	35.9*	-7.0	-1.5	-17.3	-1.4
Cc1cc(SCC(=O)c2ccc3c(c2)OCO3)nc2ccccc12	-1.0	4.8	-0.8	-0.5	-3.3	-1.8	.	.
Cc1nc(C)c(C(=O)NNS(=O)(=O)c2ccccc2)s1	-2.2	-0.4	5.1	9.6	2.5	2.4	.	.
COc1ccc(/C=C2\SC(=S)N(N3C(=O)CCC3=O)C2=O)cc1O	2.4	1.2	30.0	31.9*	23.4	2.5	-40.9	3.9
CCCn1c(SCC(=O)N2c3ccccc3CC2C)n[nH]c1=O (centres undefined)	0.4	-0.4	.	.	.	.	.	.
Cc1ccc(C(=O)NC(=S)NNS(=O)(=O)c2ccc(C)cc2)cc1	0.7	0.1	4.4	40.0*	16.5	-3.6	-30.0	2.0
COc1ccc(-c2nc(N)n(C(=O)c3ccccc3)n2)cc1	-0.2	2.0	-6.2	-1.7	-3.3	1.4	.	.
O=C1CSC(=S)N1/N=C/c1cccc(C(F)(F)F)c1	0.5	-3.5	28.4	39.5*	.	.	-6.3	-4.2
O=C(CNS(=O)(=O)c1ccccc1)NNC(=O)C(Cl)Cl	-0.8	-0.5	-4.2	50.2*	-14.8	-2.0	27.0	9.4
c1ccc(CN2CCC3(CC2)Nc2ccccc2S3)cc1	-2.2	2.0	4.1	34.3*	-5.7	-0.7	-54.5	5.3
Cc1ccc(S(=O)(=O)N2CCOCC2)cc1NC(=O)Nc1ccc([N+](=O)[O-])cc1	-1.1	0.6	.	.	.	.	.	.
